Laboratory results published in ChEMBL document CHEMBL1153564 (Antimicrob Agents Chemother, 2008).
≈ marks a conversion by molar mass, not a printed value. Calls of active or inactive are those of the source. The rule behind the calls is not given here. Starred links: 1 amine or outer side, 2 acyl side, 3 side chain; linkers in the order of their positions; H or OH if unused. Positions of bridges follow the written chain, without caps; N, C: chain ends. Non-standard residues stand in square brackets, D forms with d. Residues, ends and D or L forms follow the SMILES beside them. *: point of attachment. pTerphenylCO(4''-OnC5H11) = CCCCCOc1ccc(-c2ccc(-c3ccc(C(=O)*)cc3)cc2)cc1; Orn(4R-OH,5R-OH) = O=C([C@H](C[C@@H](O)[C@@H](O)N[*:3])N[*:1])[*:2]; hTyr(3S-OH,4S-OH) = N[C@H](C(=O)O)[C@H](O)[C@@H](O)c1ccc(O)cc1; Pro(3S-OH,4S-Me) = C[C@H]1CN[C@H](C(=O)O)[C@H]1O; Hyp = O=C(O)[C@@H]1C[C@@H](O)CN1

What was measured:
[1] = system: Nakaseomyces glabratus; experiment: Antifungal activity against Candida glabrata 5376 infected in neutropenic ICR/Swiss mouse candidiasis model assessed as dose required for 1-log10 reduction in […] per kidney administered intraperitoneally every 48 hrs up to 4 days measured per 96 hrs; format: functional
How it was run: (§1)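 Neutropenic ICR/Swiss mice infected i.v. with the strain; therapy began 2 h later. Total doses of 1.25–320 mg/kg/96 h were given i.p. as 1, 2, 4 or 6 doses (q96h, q48h, q24h, q16h), three mice per regimen. Kidney CFU were counted after 4 days. Effect is the change from untreated controls at the end of therapy.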

[2] = system: Nakaseomyces glabratus; experiment: Antifungal activity against Candida glabrata 5376 infected in neutropenic ICR/Swiss mouse candidiasis model assessed as dose required for 1-log10 reduction in […] per kidney administered intraperitoneally once every 96 hrs measured per 96 hrs; format: functional; how it was run: as §1
[3] = system: Nakaseomyces glabratus; experiment: Antifungal activity against Candida glabrata 34341 infected in neutropenic ICR/Swiss mouse candidiasis model assessed as dose required to maintain […] of 1.83 +/- 0.54 log10CFU per kidney administered intraperitoneally every 24 hrs up to 4 days measured per 24 hrs; format: functional
[4] = system: Nakaseomyces glabratus; experiment: Antifungal activity against Candida glabrata 5592 infected in neutropenic ICR/Swiss mouse candidiasis model assessed as dose required to maintain […] of 1.83 +/- 0.54 log10CFU per kidney administered intraperitoneally every 24 hrs up to 4 days measured per 24 hrs; format: functional
[5] = system: Nakaseomyces glabratus; experiment: Antifungal activity against Candida glabrata 5376 infected in neutropenic ICR/Swiss mouse candidiasis model assessed as suppression of fungal regrowth at 20 mg/kg, ip administered 2 hrs postinfection as single dose by time-kill assay; format: functional, organism-based; design: dose 20 mg/kg
How it was run: (§2)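 Neutropenic mice were infected i.v. and 2 h later given a single i.p. dose (1.25, 5 or 20 mg/kg). Groups of three treated and three control mice were killed at intervals over 96 h, and kidney CFU were counted on SDA (limit 100 CFU/ml). The post-antifungal effect is t − c: the time for a 1 log10 CFU/kidney increase once serum levels fall below the MIC in treated mice, minus the same time in controls.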

[6] = system: Nakaseomyces glabratus; experiment: Antifungal activity against Candida glabrata 5376 infected in neutropenic ICR/Swiss mouse candidiasis model assessed as prolongation of fungal growth suppression at 5 mg/kg, ip administered 2 hrs postinfection as single dose by time-kill assay; format: functional; conditions: route intraperitoneal; how it was run: as §2
[7] = system: Candida albicans; experiment: Antifungal activity against Candida albicans K-1 infected in neutropenic ICR/Swiss mouse candidiasis model assessed as […] burden per kidney administered intraperitoneally every 24 hrs up to 4 days measured per 96 hrs; format: functional; conditions: K-1, Kidney, ip
How it was run: (§3)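 Neutropenic mice were infected iv with C. albicans K-1 2 h before therapy. Total doses of 1.25, 5, 20, 80 and 320 mg/kg/96 h were split into 1, 2, 4 or 6 ip doses (q96h, q48h, q24h, q16h), three mice per regimen. Effect is the log10 CFU/kidney relative to untreated controls at 96 h. Static and 1-log doses were taken from a Hill model fit.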

[8] = system: Nakaseomyces glabratus; experiment: Antifungal activity against Candida glabrata 570 infected in neutropenic ICR/Swiss mouse candidiasis model assessed as dose required for 1-log10 reduction in […] per kidney administered intraperitoneally every 24 hrs up to 4 days measured per 24 hrs; format: functional
How it was run: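 Neutropenic mouse disseminated candidiasis, with i.p. therapy starting 2 h after i.v. infection. Five total doses of 0.078–20 mg/kg/24 h were given q24h for 4 days, three mice per dose. Kidney CFU were counted at the end and compared with untreated controls. The dose giving a 1 log10 CFU/kidney reduction was derived from the sigmoid Hill dose–effect model.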

[9] = system: Candida albicans; experiment: Antifungal activity against Candida albicans K-1 infected in neutropenic ICR/Swiss mouse candidiasis model assessed as dose required to maintain […] of 3.90 +/- 0.15 log10CFU per kidney administered intraperitoneally once every 96 hrs measured per 96 hrs; format: functional; how it was run: as §3
[10] = system: Nakaseomyces glabratus; experiment: Antifungal activity against Candida glabrata 5376 infected in neutropenic ICR/Swiss mouse candidiasis model assessed as dose required for 1-log10 reduction in […] per kidney administered intraperitoneally every 16 hrs up to 4 days measured per 96 hrs; format: functional; how it was run: as §1
[11] = system: Candida albicans; experiment: Antifungal activity against Candida albicans K-1 assessed as partial growth inhibition after 24 hrs by CLSI end point method; format: functional; conditions: K-1, 24 h
How it was run: (§4)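 CLSI M27-A2 broth dilution. Two end points read against the drug-free control well: partial inhibition (CLSI end point) and complete inhibition. Run in duplicate on four separate occasions; value is the mean. Drug stock in DMSO, diluted in 0.9% NaCl.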

[12] = system: Candida albicans; experiment: Antifungal activity against Candida albicans 98-210 assessed as partial growth inhibition after 24 hrs by CLSI end point method; format: functional; conditions: 98-210, 24 h; how it was run: as §4
[13] = system: Candida albicans; experiment: Antifungal activity against Candida albicans 580 assessed as partial growth inhibition after 24 hrs by CLSI end point method; format: functional; conditions: Candida albicans, 580, 24 h; how it was run: as §4
[14] = system: Candida tropicalis; experiment: Antifungal activity against Candida tropicalis 98-234 assessed as complete growth inhibition after 24 hrs by CLSI end point method; format: functional; conditions: 98-234, 24 h
[15] = system: Nakaseomyces glabratus; experiment: Antifungal activity against Candida glabrata 32930 assessed as complete growth inhibition after 24 hrs by CLSI end point method; format: functional; conditions: Nakaseomyces glabratus, 32930, 24 h; how it was run: as §4
[16] = system: Candida albicans; experiment: Antifungal activity against Candida albicans 98-17 infected in neutropenic ICR/Swiss mouse candidiasis model assessed as fungal count per kidney administered 2 hrs postinfection measured up to 48 hrs; format: functional
How it was run: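 Untreated neutropenic mice infected via the tail vein (inoculum about 6.1 log10 CFU/ml, 0.1 ml). Growth is the rise in kidney CFU over 48 h. Kidneys were homogenised, serially diluted 1:10 and plated on SDA for 24 h at 35°C. Mean of three mice.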

[17] = system: Nakaseomyces glabratus; experiment: Antifungal activity against Candida glabrata 5376 assessed as complete growth inhibition after 24 hrs by CLSI end point method; format: functional; conditions: Nakaseomyces glabratus, 5376, 24 h
How it was run: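 Two end points were read against the drug-free control well: partial growth inhibition (the CLSI end point) and complete inhibition. Run in duplicate on four separate occasions; the value is the mean. Drug stock was made in DMSO and diluted in 0.9% NaCl.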

[18] = system: Nakaseomyces glabratus; experiment: Antifungal activity against Candida glabrata 5376 infected in neutropenic ICR/Swiss mouse candidiasis model assessed as dose required to maintain […] of 3.71 +/- 0.21 log10CFU per kidney administered intraperitoneally once every 96 hrs measured per 96 hrs
[19] = system: Nakaseomyces glabratus; experiment: Antifungal activity against Candida glabrata 5376 infected in neutropenic ICR/Swiss mouse candidiasis model assessed as dose required to maintain […] of 3.71 +/- 0.21 log10CFU per kidney administered intraperitoneally every 48 hrs up to 4 days measured per 96 hrs
[20] = system: Nakaseomyces glabratus; experiment: Antifungal activity against Candida glabrata 5376 infected in neutropenic ICR/Swiss mouse candidiasis model assessed as dose required to maintain […] of 3.71 +/- 0.21 log10CFU per kidney administered intraperitoneally every 16 hrs up to 4 days measured per 96 hrs
[21] = system: Nakaseomyces glabratus; experiment: Antifungal activity against Candida glabrata 5376 infected in neutropenic ICR/Swiss mouse candidiasis model assessed as dose required to maintain […] of 3.71 +/- 0.21 log10CFU per kidney administered intraperitoneally every 24 hrs up to 4 days measured per 96 hrs

SMILES: CCCCCOc1ccc(-c2ccc(-c3ccc(C(=O)N[C@H]4C[C@@H](O)[C@@H](O)NC(=O)[C@@H]5[C@@H](O)[C@@H](C)CN5C(=O)[C@H]([C@@H](C)O)NC(=O)[C@H]([C@H](O)[C@@H](O)c5ccc(O)cc5)NC(=O)[C@@H]5C[C@@H](O)CN5C(=O)[C@H]([C@@H](C)O)NC4=O)cc3)cc2)cc1 [ANIDULAFUNGIN] ({pTerphenylCO(4''-OnC5H11)}-[Orn(4R-OH,5R-OH)]T[Hyp][hTyr(3S-OH,4S-OH)]T[Pro(3S-OH,4S-Me)]; lactam 1-C)
- Activity [1]: 27.4 mg/kg
- Activity [2]: 16.6 mg/kg
- Activity [3]: 6.9 mg/kg
- Activity [4]: 3.57 mg/kg
- Activity [5]: Active
- Activity [6]: 19 h
- ED50 [7]: 3.5 mg/kg
- Activity [8]: 3.72 mg/kg
- Activity [9]: 3.07 mg/kg
- Activity [10]: 56.7 mg/kg
- MIC [11]: 0.015 µg/mL (≈ 0.0132 µM)
- MIC [12]: 0.015 µg/mL (≈ 0.0132 µM)
- MIC [13]: 0.015 µg/mL (≈ 0.0132 µM)
- MIC [14]: 0.12 µg/mL (≈ 0.105 µM)
- MIC [15]: 0.12 µg/mL (≈ 0.105 µM)
- log10cfu [16]: 4.3
- MIC [17]: 0.06 µg/mL (≈ 0.0526 µM)
- Activity [18]: 9.06 mg/kg
- Activity [19]: 15.3 mg/kg
- Activity [20]: 30 mg/kg
- Activity [21]: 17.6 mg/kg
